# What was measured:
# BV-2 = assay: Antiinflammatory activity in mouse BV2 cells assessed as inhibition of LPS-induced nitric oxide production measured after 24 hrs by Griess assay; assay type: functional, cell-based; settings: BV-2, 24 h
# How it was run: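 Murine microglial BV2 cells were seeded at 4 × 10^4 cells/well and exposed to a range of compound concentrations. LPS (100 ng/mL) was added and cells were incubated 24 h. Nitrite in the medium was reacted 10 min with Griess reagent (0.1% N-1-naphthylethylenediamine dihydrochloride, 1% sulfanilamide in 5% phosphoric acid), read at 570 nm and quantified against a sodium nitrite standard curve. IC50 values are reported.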
# C6 [1] = assay: Neuroprotective activity in rat C6 cells assessed as induction of nerve growth factor secretion at 20 uM measured after 24 hrs by ELISA relative to control; assay type: functional
# How it was run: (§1)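 Rat C6 glioma cells were seeded at 1 × 10^5 cells/well. After 24 h they were switched to serum-free DMEM and treated with compound (20 μM, some at 5 μM) for 24 h. NGF secreted into the conditioned medium was quantified by ELISA and expressed as percent of untreated control (100%). Values are means ± SD of three independent experiments.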
# [2] = Cytotoxicity against rat C6 cells assessed as cell viability at 20 uM measured after 24 hrs by MTT assay relative to control; assay type: cell-based; settings: read-out: Activity
# How it was run: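 Rat C6 glioma cells were seeded at 1 × 10^5 cells/well. After 24 h they were switched to serum-free DMEM containing 20 μM compound for another 24 h. Viability was determined by MTT as percent of untreated control, some data at 5 μM. Values are means ± SD of three independent experiments.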
# [3] = Cytotoxicity against mouse BV2 cells assessed as cell viability at 20 uM measured after 24 hrs by MTT assay relative to control; assay type: cell-based, BV-2; settings: read-out: Activity
# How it was run: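 BV2 cells under the NO assay conditions (LPS 100 ng/mL, 24 h) were given 20 μM of each compound, with some data collected at 5 μM. Viability was measured by MTT and expressed as percent. Values are means ± SD of three independent experiments.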
# SK-OV-3 = assay: Cytotoxicity against human SKOV3 cells assessed as cell growth inhibition measured after 48 hrs by sulforhodamine B assay; assay type: functional, cell-based; settings: SK-OV-3, 48 h
# How it was run: (§2)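 The SRB assay was run on ATCC-derived human tumor lines maintained at the Korea Research Institute of Chemical Technology. Read-out was cell growth. IC50 is the concentration giving 50% growth inhibition. Cisplatin served as positive control.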
# HCT-15 = assay: Cytotoxicity against human HCT15 cells assessed as cell growth inhibition measured after 48 hrs by sulforhodamine B assay; assay type: functional, cell-based; settings: HCT-15, 48 h; how it was run: as §2
# A549 = assay: Cytotoxicity against human A549 cells assessed as cell growth inhibition measured after 48 hrs by sulforhodamine B assay; assay type: functional, cell-based; settings: A549, 48 h; how it was run: as §2
# SK-MEL-2 = assay: Cytotoxicity against human SK-MEL-2 cells assessed as cell growth inhibition measured after 48 hrs by sulforhodamine B assay; assay type: functional, cell-based; settings: SK-MEL-2, 48 h; how it was run: as §2
# [4] = Cytotoxicity against mouse BV2 cells assessed as cell viability at 5 uM measured after 24 hrs by MTT assay relative to control; assay type: cell-based, BV-2; settings: read-out: Activity
# How it was run: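 BV2 murine microglia were seeded at 4 × 10^4 cells/well, exposed to compound (5 μM here), and stimulated with LPS 100 ng/mL for 24 h. Viability was read by MTT and expressed as % of control. Values are means ± SD of three independent experiments.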
# C6 [5] = assay: Neuroprotective activity in rat C6 cells assessed as induction of nerve growth factor secretion at 5 uM measured after 24 hrs by ELISA relative to control; assay type: functional; how it was run: as §1
# [6] = Cytotoxicity against rat C6 cells assessed as cell viability at 5 uM measured after 24 hrs by MTT assay relative to control; assay type: cell-based; settings: read-out: Activity
# How it was run: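 C6 glioma cells were seeded at 1 × 10^5 cells/well, grown 24 h, then switched to serum-free DMEM with compound (5 μM here) for another 24 h. Viability was read by MTT as % of untreated cells. Values are means ± SD of three independent experiments.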
SMILES,IC50 (BV-2),Activity (C6 [1]),"viability at 24 h, 20 µM [2]","viability at 24 h, 20 µM [3]",IC50 (SK-OV-3),IC50 (HCT-15),IC50 (A549),IC50 (SK-MEL-2),"viability at 24 h, 5 µM [4]",Activity (C6 [5]),"viability at 24 h, 5 µM [6]"
C=C(C)[C@@H]1CC=C2[C@@H](CC[C@]23C(=C)CC[C@@]3(C)[C@H](C)CC(=O)/C=C(\C)C(=O)O)[C@@]1(C)CCC(=O)O,19.1 µM,195.1%,104%,136%,–,–,–,–,–,–,–
CNC(=N)NCCC[C@H](N)C(=O)O [TILARGININE],–,–,–,105%,–,–,–,–,–,–,–
C=C(C)[C@@H]1C=CC2=C3CC[C@@](C)([C@H](C)CC(=O)C[C@@H](C)C(=O)O)[C@]3(C)CC[C@H]2[C@@]1(C)CCC(=O)O,–,146.1%,110%,–,–,–,–,–,–,–,–
C/C(=C\C(=O)C[C@@H](C)[C@H]1CC[C@@]2(C)C3=CC[C@H]4C(C)(C)C(=O)CC[C@]4(C)[C@@H]3CC[C@]12C)C(=O)O,10.5 µM,153.9%,62.2%,19.4%,7.7 µM,> 10 µM,8.7 µM,3.2 µM,–,–,–
C/C(=C\CC[C@@H](C)[C@H]1CC[C@@]2(C)[C@@H]3CC[C@H]4C(C)(C)C(=O)CC[C@@]45C[C@@]35CC[C@]12C)C(=O)O [MANGIFERONIC ACID],9 µM,–,–,21%,–,–,–,–,–,–,–
C[C@@H]1C[C@]2(C[C@@H](C)[C@]3(CC[C@@]4(C)[C@@H]5CC[C@H]6C(C)(C)[C@H](O)CC[C@@]67C[C@@]57CC[C@@]43C)O2)OC1=O,–,149.3%,107%,–,> 10 µM,> 10 µM,> 10 µM,8.5 µM,–,–,–
C/C(=C\CO)[C@H](O)C[C@@H]1[C@@]2(C)CCCC(C)(C)[C@@H]2CC[C@@]1(C)O,–,127.9%,104%,–,–,–,–,–,–,–,–
C=C(C)[C@@H]1CC=C2[C@@H](CC=C3[C@@]2(C)CC[C@@]3(C)[C@H](C)C[C@@H]2C[C@@H](C)C(=O)O2)[C@@]1(C)CCC(=O)OC,39.7 µM,–,–,86.8%,6.2 µM,2.3 µM,2.4 µM,1.7 µM,–,–,–
C/C(=C\CC[C@@H](C)[C@H]1CC[C@@]2(C)[C@@H]3CC[C@H]4C(C)(C)[C@@H](O)CC[C@@]45C[C@@]35CC[C@]12C)C(=O)O [MANGIFEROLIC ACID],12.8 µM,128.6%,79.3%,35.2%,–,–,–,–,–,–,–
CC1=CC(O)(C[C@@H](C)[C@]2(C)CC=C3C4=CC[C@H]5C(C)(C)[C@H](O)CC[C@]5(C)[C@@H]4CC[C@]32C)OC1=O (stereo not given in full),4 µM,121.7%,56.7%,9.7%,> 10 µM,> 10 µM,> 10 µM,4.2 µM,154%,158.1%,108%
CCCCC/C=C/C(=O)CCc1ccc(O)c(OC)c1 [SHOGAOL],–,158.2%,110%,–,–,–,–,–,–,–,–
CC1(C)O[C@H]2C[C@H]3C(=C[C@]21O)CC[C@@H]1[C@]3(C)CCC[C@@]1(C)C(=O)O,–,136.9%,99%,–,–,–,–,–,–,–,–
C/C(=C\CO)[C@@H](O)C[C@@H]1[C@@]2(C)CCCC(C)(C)[C@@H]2CC[C@@]1(C)O,19.5 µM,125.7%,99.8%,122%,–,–,–,–,–,–,–
C=C(CC(=O)C[C@@H](C)[C@]1(C)CCC(=C)[C@]12CC[C@@H]1C2=CC[C@@H](C(=C)C)[C@]1(C)CCC(=O)O)C(=O)O,–,173.3%,112%,–,–,–,–,–,–,–,–
C=C(C)[C@@H]1CC=C2[C@@H](CC[C@]3(C)[C@@H]([C@H](C)C[C@@H]4C[C@@H](C)C(=O)O4)CC[C@@]23C)[C@@]1(C)CCC(=O)OC,17.3 µM,–,–,123%,> 10 µM,8.1 µM,> 10 µM,5.5 µM,–,–,–

# Continued, in another order:
IC50 (BV-2),SMILES,Activity (C6 [1]),"viability at 24 h, 20 µM [2]","viability at 24 h, 20 µM [3]",IC50 (SK-OV-3),IC50 (HCT-15),IC50 (A549),IC50 (SK-MEL-2),"viability at 24 h, 5 µM [4]",Activity (C6 [5]),"viability at 24 h, 5 µM [6]"
10.2 µM,CC1=CC(O)(C[C@@H](C)[C@H]2CC[C@@]3(C)C4=CC[C@H]5C(C)(C)C(=O)CC[C@]5(C)[C@@H]4CC[C@]23C)OC1=O (stereo not given in full),–,–,15.9%,> 10 µM,> 10 µM,9.4 µM,4.1 µM,–,–,–
9.8 µM,CC(=O)/C=C/C1[C@](C)(O)CC[C@H]2C(C)(C)CCC[C@]12C (stereo not given in full),–,–,114%,–,–,–,–,–,–,–
20.3 µM,CC1(C)CCC[C@]2(C)[C@H]3CC(=O)O[C@]3(C)CC[C@@H]12,–,–,131%,–,–,–,–,–,–,–
42.2 µM,C=C[C@@](C)(O)[C@H]1C[C@@H]2[C@@]3(C)CCCC(C)(C)[C@@H]3CC[C@@]2(C)O1,–,–,118%,–,–,–,–,–,–,–
25 µM,C=C[C@@]1(C)O[C@]2(C)CC[C@H]3C(C)(C)CCC[C@]3(C)[C@H]2C[C@H]1O,–,–,112%,–,–,–,–,–,–,–
29.8 µM,C/C(=C\[C@H](O)C[C@@H](C)[C@H]1CC[C@@]2(C)C3=CC[C@H]4C(C)(C)C(=O)CC[C@]4(C)[C@@H]3CC[C@]12C)C(=O)O,140.9%,111%,125%,> 10 µM,> 10 µM,> 10 µM,8.8 µM,–,–,–
10.3 µM,C/C(=C\C(=O)C[C@@H](C)[C@@H]1CC=C2C3=CC[C@H]4C(C)(C)[C@H](O)CC[C@]4(C)[C@@H]3CC[C@]21C)C(=O)O,156%,85.7%,9.9%,> 10 µM,> 10 µM,> 10 µM,7.2 µM,–,–,–
13.6 µM,C=C[C@@]1(C)C=C2CC[C@@H]3[C@](C)(CCC[C@@]3(C)C(=O)O)[C@H]2CC1 [PIMARIC ACID],–,–,117%,–,–,–,–,–,–,–
15 µM,C=C(CC(=O)C[C@@H](C)[C@H]1CC[C@@]2(C)C3=CC[C@H]4C(C)(C)C(=O)CC[C@]4(C)[C@@H]3CC[C@]12C)C(=O)O,178.9%,98.5%,125%,–,–,–,–,–,–,–
18.1 µM,C[C@]12CCC[C@@](C)(C(=O)O)[C@@H]1CCC1=CC(=O)CC[C@@H]12,–,–,124%,–,–,–,–,–,–,–
